Screening results as filed in PubChem BioAssay.
Rows were chosen to be rich in hits. Some 3.4% of all compounds tested hit in one or more screens of this group.
TAAR1 ag: human TAAR1 agonists, primary screen, Fluo-8 calcium fluorescence, CHO RD-HGA16 cells. vehicle wells 0%, saturating PEA agonist 100%. activation, % at 3 µM. 0.99% of 360,000 active. AID 624467, 2012;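 active means activation above the mean activation of all test compounds in the run plus 3 SD, cut at about 38% in these data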
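Test system: RD-HGA16 (CHO) cells co-expressing Gα16 and hTAAR1; dosing: one-point dosing at 3 µM (nominal); timing: 17-24 h seeding, 75 min 37 °C dye, 30 min RT; signal: kinetic Fluo-8 calcium fluorescence; read-out basis: % activation relative to PEA EC100 response; controls: DMSO and PEA EC100; replicates: n 1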
M1 PAM: human M1 muscarinic receptor positive allosteric modulators, primary screen, CHO-K1 cells, Fluo-8 calcium fluorescence, 1536-well; activation, % at 3 µM; CHO-K1 hM1, ACh EC20; 0% = ACh EC20, 100% = maximal ACh; AID 588819, 2011; Muscarinic acetylcholine receptor M1 (Homo sapiens), P11229; 0.088% of 360,000 active; in the data active means activation above about 19%, passing the limit was not always enough
Target sequence (P11229 whole entry, looked up): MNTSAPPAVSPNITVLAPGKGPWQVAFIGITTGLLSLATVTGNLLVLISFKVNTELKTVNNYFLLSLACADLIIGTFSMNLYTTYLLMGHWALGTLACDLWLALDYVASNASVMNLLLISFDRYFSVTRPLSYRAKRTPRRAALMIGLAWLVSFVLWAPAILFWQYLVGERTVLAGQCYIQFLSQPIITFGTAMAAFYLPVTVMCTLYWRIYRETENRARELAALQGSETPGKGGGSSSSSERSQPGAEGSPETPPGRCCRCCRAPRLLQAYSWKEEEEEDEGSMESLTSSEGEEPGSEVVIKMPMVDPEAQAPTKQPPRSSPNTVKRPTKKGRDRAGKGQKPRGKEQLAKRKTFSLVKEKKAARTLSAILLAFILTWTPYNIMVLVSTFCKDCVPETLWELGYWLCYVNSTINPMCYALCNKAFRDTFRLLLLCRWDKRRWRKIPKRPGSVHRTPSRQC
CHRM1 agonist: human M1 muscarinic receptor agonists, primary screen, Fluo-8 calcium fluorescence, CHO-K1 cells, HTS; CHO-K1 hM1, agonist mode; 0% DMSO, 100% acetylcholine EC100; activation, % at 3 µM; 0.33% of 360,000 active; AID 588814, 2011;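 active means activation above the run's mean compound activation plus 3 SD, cut at about 16% in these data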;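 further: peak over basal fluorescence ratio within a 140 s kinetic read after compound addition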
TAAR1 antag: human TAAR1 antagonists, primary screen, Fluo-8 calcium fluorescence, CHO RD-HGA16 cells | antagonist | inhibition, % at 3 µM | 1.5% of 360,000 active | AID 624466, 2012;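 active means inhibition above a per-plate cutoff, the mean inhibition of test compounds on that plate plus 3 SD, cut at about 49% in these data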;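 further: 0% = DMSO plus EC80 beta-PEA response and 100% = DMSO alone without agonist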
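Assay system: CHO-derived RD-HGA16 cells stably expressing human TAAR1 plus Gα16. Timing: 140 s kinetic read after compound, 140 s after agonist. Technique: kinetic Fluo-8 calcium fluorescence measurement. Measure: % inhibition of agonist calcium response.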
CHRM1 antagonist: human M1 muscarinic receptor antagonists, primary screen, CHO-K1 cells, Fluo-8 calcium fluorescence, 1536-well; inhibition, % at 3 µM; CHO-K1 hM1, ACh EC80 antagonist; 1.3% of 360,000 active; Muscarinic acetylcholine receptor M1 (Homo sapiens), P11229; AID 588852, 2011;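 active means percent inhibition above its own plate's cutoff, namely the mean of that plate's compound wells plus 3 SD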;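 further: peak over basal fluorescence ratio during 140 s after agonist addition; 0% = ACh EC80 plus DMSO and 100% = DMSO alone without agonist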
* hit, by the source's call; x = no result shown.

SMILES	TAAR1 ag	M1 PAM	CHRM1 agonist	TAAR1 antag	CHRM1 antagonist
CCOC(=O)C1CCN(C(=S)Nc2ccc(C)cc2)CC1	10.6	-2.7	-2.0	8.6	5.1
Cc1ccc(C)c(NC(=O)C(NCC(C)(C)N2CCOCC2)c2ccccc2)c1 (stereo unspecified)	-0.9	-27.4	-8.0	-6.0	92.3*
CC(C)CNc1ncnc2c1ncn2[C@H]1CN(CCc2ccccc2)C[C@@H](CO)O1	40.6*	4.1	-2.1	-11.2	-8.6
O=C(c1ccc([N+](=O)[O-])o1)N(Cc1nnc(-c2ccccc2Cl)o1)C1CC1	1.4	-9.8	-8.6	-0.6	27.1*
Cc1ccc(S(=O)(=O)NCC2CCC(C(=O)NCCCN3CCCC3=O)CC2)cc1 (stereo unspecified)	2.0	2.3	-3.1	3.9	-4.2
O=C1CC(N2CCN(C/C=C/c3ccccc3)CC2)C(=O)N1Cc1cccs1 (stereo unspecified)	11.4	-24.2	-8.2	-12.6	87.3*
CCCCNc1cccc2c1S(=O)(=O)N[C@H](CC(C)C)CO2	-1.9	x	x	-11.9	x
Cc1ccc(C(=O)Nn2c(N)c(S(=O)(=O)c3ccc(C)cc3)c3nc4ccccc4nc32)cc1	27.7	0.0	5.4	26.1	20.4*
Cc1cc(-c2nnc(SCC(=O)Nc3ccccc3C(F)(F)F)o2)c(C)n1-c1ccccc1	42.0*	-7.9	17.0*	11.5	-11.9
Nc1ncnc2c1ncn2[C@@H]1O[C@H](C(=O)N[C@@H](CCc2ccccc2)C(=O)N2CCN(C(=O)C(F)(F)F)CC2)[C@@H](O)[C@H]1O	1.0	x	x	-11.9	x
Cc1onc(-c2c(Cl)cccc2Cl)c1C(=O)c1c[nH]c(C(=O)NCCCN2CCOCC2)c1	4.7	-22.4	-5.5	0.4	76.1*
COC(=O)[C@H](Cc1ccccc1)N[C@H](c1ccc(OC)cc1)[C@@H](O)Cc1ccccc1	-0.2	x	x	6.5	x
Cc1c(C(=O)NCC2COc3ccccc3O2)oc2ccc(S(=O)(=O)N3CCOCC3)cc12 (stereo unspecified)	33.3	-7.3	1.9	58.1*	34.8*
O=c1[nH]ncc(N/N=C\c2ccncc2)c1Cl	15.5	11.8	-7.3	-7.8	-7.4
Cc1cccc(NC(=O)CNC(=O)[C@@H](Cc2ccccc2)NC(=O)[C@H]2O[C@@H](n3ccc(N)nc3=O)[C@H](O)[C@@H]2O)c1C	4.5	x	x	-26.7	x
CC(C)c1ccc(OCCCCN2CCCCC2)cc1	12.2	-25.3	-8.4	-13.8	60.2*
Cc1ccc(-c2cc(C(=O)NCC3(N(C)C)CCCCC3)c3ccccc3n2)o1	1.0	11.8	-5.7	13.7	-18.4
O=C(NCC1CCN(C(=O)C(=O)c2cccs2)CC1)c1ccncc1	1.6	x	x	15.9	x
Cc1nn(C)c(C(=O)N/N=C/c2ccccc2)c1[N+](=O)[O-]	1.3	-23.2	-6.2	2.3	21.3*
CCc1ccc(CNC(=O)CCC(=O)n2ncc3cc(C)ccc32)cc1	46.6*	-10.2	-5.9	11.6	15.1
COC(=O)C1(C(=O)OC)c2cc3c(cc2CN(S(=O)(=O)c2ccc(C)cc2)C1CC(C)=O)OCO3 (stereo unspecified)	5.4	x	x	-13.4	x
COCc1[nH]nc2c1C(c1cccc(C(F)(F)F)c1)N(c1ccccc1)C2=O (stereo unspecified)	-1.3	x	x	-26.9	x
COc1cccc(-c2cc(CNC(=O)[C@H]3O[C@@H](n4cnc(C(N)=O)n4)[C@H](O)[C@@H]3O)no2)c1	2.8	x	x	-42.0	x
COc1cccc(C2NC(=S)N(Cc3ccccc3)C(C)=C2C(C)=O)c1 (stereo unspecified)	-1.0	x	x	2.5	x
COc1ccc(S(=O)(=O)CC(=O)c2cc3cc(Br)ccc3oc2=O)cc1	42.4*	-2.2	0.0	43.2	12.4
SMILES	TAAR1 ag	M1 PAM	CHRM1 agonist	TAAR1 antag	CHRM1 antagonist
CC[C@]12c3[nH]c4cc(-c5ccco5)ccc4c3CCN1C(=O)[C@@H](CC(=O)NCCCN(C)C)C[C@@H]2C(=O)N1CCN(C(=O)C2CC2)CC1	0.8	-13.8	-9.6	-8.4	20.9*
O=C(NCc1ccccc1)[C@H]1CCCN1	1.0	x	x	-10.3	x
CN(C)CCNC(=O)c1cccc(-c2cc(NC=O)c3ncc(-c4cccc(C(F)(F)F)c4)n3c2)c1	-0.3	2.0	-9.7	-27.9	-8.9
COCCNC(=O)c1ccc(N2CC3CC(C2)c2cccc(=O)n2C3)c(NC(=O)c2c(F)cccc2F)c1 (stereo unspecified)	1.5	12.4	14.8	-10.6	1.7
Cc1ccc(SCc2c(C(=O)N/N=C/c3ccco3)nnn2-c2nonc2N)cc1	1.6	-0.5	-4.5	3.0	-5.2
NC(=O)c1oc2ccccc2c1NC(=O)c1ccc(F)cc1	5.3	-29.7	-5.7	6.9	61.7*
CC(C)c1ccc(N=c2c([N+](=O)[O-])nn(-c3ccc4c(c3)OCCO4)n2O)cc1	17.5	-24.2	-4.7	64.3*	38.5*
Cc1nn(-c2ccccc2)c2nc(N)c(C#N)c(-c3ccc(O)c(O)c3)c12	8.4	-3.2	0.4	50.8*	7.2
Cc1cccc(C)c1-n1c(C)cc(/C=N\Nc2ccc([N+](=O)[O-])cn2)c1C	14.5	-14.2	-1.6	50.8*	34.7*
c1cncc(Oc2ccc(NCCc3c[nH]c4ccccc34)cc2)c1	6.8	x	x	31.7	x
Cc1ccc(OCC(=O)Nc2nnc(C3CCCO3)s2)c(Br)c1 (stereo unspecified)	-1.7	-15.0	-5.4	-0.8	36.5*
c1cc2c(cc1CN1CCN(C3CCCCCC3)CC1)OCO2	10.1	-25.2	-10.0	-19.7	63.5*
CCOC(=O)COc1nc(-c2ccccc2)cc(-c2ccco2)c1C#N	12.9	-22.1	-5.0	0.6	39.8*
COC(=O)c1ccc2nc(-c3ccco3)c(Cc3ccccc3OC)n2c1	0.5	x	x	-21.3	x
O=C(NC1CCCC1)c1cc(COc2ccc3ncccc3c2)on1	x	-12.1	2.6	x	30.6*
CC1CN(Cc2ccccc2)C(=S)N(c2ccccc2)C1=O (stereo unspecified)	2.0	16.2	1.0	-7.2	-19.8
Cc1cn([C@H]2C[C@H](O)[C@@H](CNCc3cccc(OC4CCCC4)c3)O2)c(=O)[nH]c1=O	1.6	-7.5	-8.8	-8.2	9.3
CC(C)(C)c1ccc(/C=N/OCC(=O)NCc2ccccc2)cc1	3.3	15.4	17.8*	-1.4	-9.7
O=C(Cn1c2[n+](c3ccc(C(F)(F)F)cc31)CCCCC2)Nc1ccccc1	2.0	-1.2	-4.4	-16.5	-5.4
